Source: ChEMBL document CHEMBL4261552, “4-Hydroxy-N-[3,5-bis(trifluoromethyl)phenyl]-1,2,5-thiadiazole-3-carboxamide: a novel inhibitor of the canonical NF-κB cascade” (Medchemcomm, 2017)

Key:
[1] = target: T1, Inhibitor of nuclear factor kappa-B kinase subunit alpha (Homo sapiens, UniProt O15111); test: Inhibition of human IKKalpha using ERLLDDRHDSGLDSMKDEE as substrate after 60 mins in presence of ATP by ADP-Glo kinase assay
T1 sequence (O15111 whole entry): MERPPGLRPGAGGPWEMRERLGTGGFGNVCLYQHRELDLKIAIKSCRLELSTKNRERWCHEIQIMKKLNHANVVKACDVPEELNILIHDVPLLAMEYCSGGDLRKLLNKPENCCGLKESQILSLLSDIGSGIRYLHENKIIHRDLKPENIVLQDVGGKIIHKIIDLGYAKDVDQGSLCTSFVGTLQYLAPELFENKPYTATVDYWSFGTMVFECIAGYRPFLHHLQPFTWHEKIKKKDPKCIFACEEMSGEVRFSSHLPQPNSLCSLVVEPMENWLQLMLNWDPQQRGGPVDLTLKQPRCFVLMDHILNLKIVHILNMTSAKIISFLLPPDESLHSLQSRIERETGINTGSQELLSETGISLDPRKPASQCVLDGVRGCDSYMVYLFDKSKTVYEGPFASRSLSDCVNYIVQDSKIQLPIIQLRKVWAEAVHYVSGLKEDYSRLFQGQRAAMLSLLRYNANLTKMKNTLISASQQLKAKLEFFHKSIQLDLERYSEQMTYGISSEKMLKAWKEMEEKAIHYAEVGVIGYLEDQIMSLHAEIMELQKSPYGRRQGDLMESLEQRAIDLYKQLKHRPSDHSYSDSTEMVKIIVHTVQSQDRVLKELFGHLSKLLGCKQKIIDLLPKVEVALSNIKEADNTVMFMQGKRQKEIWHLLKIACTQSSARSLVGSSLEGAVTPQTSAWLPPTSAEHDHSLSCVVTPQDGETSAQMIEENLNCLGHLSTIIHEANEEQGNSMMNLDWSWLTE

[2] = target: T2, Inhibitor of nuclear factor kappa-B kinase subunit beta (Homo sapiens, UniProt O14920); test: Inhibition of IKK-beta in human Jurkat cells assessed as reduction in TNFalpha-stimulated IkBalpha degradation preincubated for 60 mins followed by TNFalpha stimulation for 20 mins by immunoblot analysis; format: cell-based
T2 sequence (O14920 whole entry): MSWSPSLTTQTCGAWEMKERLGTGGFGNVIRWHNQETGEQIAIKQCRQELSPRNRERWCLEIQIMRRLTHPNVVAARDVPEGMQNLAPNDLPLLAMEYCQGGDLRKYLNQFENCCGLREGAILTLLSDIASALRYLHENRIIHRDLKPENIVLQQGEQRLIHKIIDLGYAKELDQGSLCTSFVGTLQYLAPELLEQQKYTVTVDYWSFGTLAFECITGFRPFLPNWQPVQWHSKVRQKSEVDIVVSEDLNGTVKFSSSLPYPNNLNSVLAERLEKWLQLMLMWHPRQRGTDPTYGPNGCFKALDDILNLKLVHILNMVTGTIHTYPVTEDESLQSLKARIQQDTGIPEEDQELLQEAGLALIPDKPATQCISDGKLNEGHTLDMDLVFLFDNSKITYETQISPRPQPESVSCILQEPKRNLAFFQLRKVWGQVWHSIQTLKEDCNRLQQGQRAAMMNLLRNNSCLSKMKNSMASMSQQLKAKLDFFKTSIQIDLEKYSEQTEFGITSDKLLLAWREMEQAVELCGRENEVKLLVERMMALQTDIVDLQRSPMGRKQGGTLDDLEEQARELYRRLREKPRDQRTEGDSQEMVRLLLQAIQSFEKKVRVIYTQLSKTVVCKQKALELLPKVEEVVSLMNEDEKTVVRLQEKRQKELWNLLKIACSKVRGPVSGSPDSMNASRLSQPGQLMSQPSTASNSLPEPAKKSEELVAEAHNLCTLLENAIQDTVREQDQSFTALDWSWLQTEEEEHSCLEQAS

MDA-MB-231 [3] = test: Antiproliferative activity against human MDA-MB-231 cells assessed as DNA content after 72 hrs by Hoechst 33258 staining based fluorescence assay; format: functional, cell-based; settings: MDA-MB-231, 72 h
Method in brief: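 MDA-MB-231 cells (5 x 10³/well) grown in DMEM with 10% FBS and exposed to 0.001 - 200 µM compound or DMSO vehicle for 72 h. Cells were washed with PBS and lysed in 0.02% SDS in SSC buffer for 1 h at 37 °C. Hoechst 33258 (1 µg/mL) was then added and fluorescence read at ex 355/em 460 nm. IC50 taken by nonlinear regression; mean ± SD of three independent experiments.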

MDA-MB-231 [4] = test: Inhibition of constitutively activated canonical NF-kB signaling pathway in human MDA-MB-231 cells assessed as residual activity at 10 uM after 6 hrs by luciferase reporter gene assay relative to control; format: cell-based
Method in brief: (§1)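 MDA-MB-231 cells (constitutive NF-κB) nucleofected with 3 µg of NF-κB-RE firefly luciferase plus TK-Renilla plasmids (10:1), then cultured 24 h. Compound added for a further 6 h or 24 h, without stimulus. Firefly/Renilla ratio expressed as % of DMSO-treated control; mean ± SD of three independent experiments.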

[5] = target: Mitogen-activated protein kinase kinase kinase 14 (Homo sapiens, UniProt Q99558); test: Inhibition of human NIK at 100 uM using AKDVDQGSLCTSFVGTLQY as substrate after 60 mins in presence of ATP by ADP-Glo kinase assay relative to control
Sequence of Mitogen-activated protein kinase kinase kinase 14 (Q99558 whole entry, looked up): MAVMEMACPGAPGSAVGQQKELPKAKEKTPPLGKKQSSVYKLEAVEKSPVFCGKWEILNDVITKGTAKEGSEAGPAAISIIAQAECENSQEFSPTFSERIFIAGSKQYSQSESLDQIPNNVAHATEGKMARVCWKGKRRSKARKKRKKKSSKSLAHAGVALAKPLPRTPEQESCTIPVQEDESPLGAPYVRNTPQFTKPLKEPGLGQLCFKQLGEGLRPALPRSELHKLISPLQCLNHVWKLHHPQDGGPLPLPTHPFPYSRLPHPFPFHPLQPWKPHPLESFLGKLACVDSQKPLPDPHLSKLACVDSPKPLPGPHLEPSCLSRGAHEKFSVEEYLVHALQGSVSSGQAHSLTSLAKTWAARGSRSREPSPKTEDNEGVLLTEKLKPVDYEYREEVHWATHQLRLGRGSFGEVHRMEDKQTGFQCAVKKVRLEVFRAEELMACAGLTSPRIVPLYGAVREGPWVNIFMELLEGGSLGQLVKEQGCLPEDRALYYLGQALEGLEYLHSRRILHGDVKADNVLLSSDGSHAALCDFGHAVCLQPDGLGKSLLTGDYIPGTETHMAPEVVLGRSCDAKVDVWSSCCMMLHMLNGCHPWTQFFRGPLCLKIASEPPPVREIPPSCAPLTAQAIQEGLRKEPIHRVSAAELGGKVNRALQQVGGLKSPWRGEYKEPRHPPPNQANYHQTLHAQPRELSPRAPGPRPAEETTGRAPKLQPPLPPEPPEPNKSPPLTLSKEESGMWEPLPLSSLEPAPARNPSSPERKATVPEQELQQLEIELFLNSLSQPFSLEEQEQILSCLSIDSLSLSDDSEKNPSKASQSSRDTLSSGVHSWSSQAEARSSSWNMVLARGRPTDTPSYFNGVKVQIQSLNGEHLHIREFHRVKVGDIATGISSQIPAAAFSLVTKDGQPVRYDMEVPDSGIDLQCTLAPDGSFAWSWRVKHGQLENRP

MDA-MB-231 [6] = test: Inhibition of constitutively activated canonical NF-kB signaling pathway in human MDA-MB-231 cells assessed as residual activity at 10 uM after 24 hrs by luciferase reporter gene assay relative to control; format: cell-based; method in brief: as §1

O=C(Nc1cc(C(F)(F)F)cc(C(F)(F)F)c1)c1nsnc1O
IC50 [1]: > 100000 nM | IC50 [2]: 143 nM | IC50 (MDA-MB-231 [3]): 1290 nM | Activity (MDA-MB-231 [4]): 96.1% | inhibition [5]: 4.34% | Activity (MDA-MB-231 [6]): 63%

O=C(Nc1cc(C(F)(F)F)cc(C(F)(F)F)c1)c1cc(Cl)ccc1O [IMD-0354]
IC50 [1]: > 100000 nM | IC50 [2]: 218 nM | IC50 (MDA-MB-231 [3]): 640 nM | Activity (MDA-MB-231 [4]): 99% | inhibition [5]: 13.8% | Activity (MDA-MB-231 [6]): 58.3%
